Screening results as filed in PubChem BioAssay.
Shown are actives, neighbours in structure and some others; about 2.1% of the full set was active somewhere.
miR-122 sensor = inhibitors of miR-122 in Huh7 cells. activation (reporter increase), % at 12.5 µM. 340,000 compounds, 0.3% hits. Huh7 miR-122 Renilla luciferase sensor, 48 h; neutral wells = 0, positive control = 100;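 active means mean replicate activation score at least 90 and every replicate individually at or above 90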;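 further: higher luciferase means less miR-122 activity so hits act as miR-122 inhibitors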
ARNT-TACC3 inh = disrupts binding between human ARNT and TACC3; Q9Y6A5; AlphaScreen His-ARNT PAS-B/GST-TACC3 binding, luminescence; TACC3 fragment carries E629A point mutation; inhibition, % at 9.99 µM; 390,000 compounds, 0.66% hits; AID 623870;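 active means mean inhibition of replicates at least 50% and at least half of replicates each reaching 50%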;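 further: 0% = complete ARNT plus TACC3 wells and 100% = ARNT alone without TACC3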
CAL PDZ FP-1 = blocks peptide binding to the human CAL PDZ domain; 300,000 compounds, 0.92% hits; inhibition, % at 24.9 µM; purified CAL PDZ, TMR-peptide fluorescence polarization, 1 h; Q9HD26;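 active means mean inhibition of at least 30% with at least half of replicates also reaching 30%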;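 further: 0% = DMSO neutral control and 100% = excess unlabeled competitor peptide PRC23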
SR-BI uptake up = activators of SR-BI mediated HDL lipid uptake; CHO ldlA[mSR-BI] cells, DiI-HDL uptake fluorescence, 3 h; 100 = double the neutral-control signal; activation, % at 12.5 µM; 320,000 compounds, 0.096% hits; AID 504775;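 active means mean replicate activation of at least 60% and every replicate at or above 60%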;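 further: 0% = median plate neutral-control signal and 100% = twice that signal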
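Material: SR-BI-overexpressing, LDLR-lacking CHO cells | Dosing: Single compound concentration, delivered by pin transfer | Probe or stimulus: Labelled HDL, 10 µg/mL | Signal: Bottom-read cell fluorescence after medium removal, ex 550/em 595 nm | Schedule: 3 h, 37 °C | Evaluation: HDL uptake via cellular fluorescence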
CAL PDZ FP-2 = blocks peptide binding to human CAL PDZ domain | purified CAL PDZ, TMR-peptide fluorescence polarization, 1 h | inhibition, % at 20 µM | 330,000 compounds, 0.02% hits | AID 504414;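 active means highest replicate inhibition of at least 40%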;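 further: plate controls were DMSO neutral control wells for no effect and unlabeled competitor peptide control wells for full effect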
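material = purified tagged CAL PDZ domain construct (CerCALP) | buffer or medium = sodium phosphate/NaCl buffer pH 7.4 with TCEP, IgG, Thesit | reagent = TMR-labelled reporter peptide T*-PRC34 bound in PDZ groove | incubation = 1 h room-temperature incubation prior to read | measured by = fluorescence polarization (mP) | evaluation = percent inhibition from loss of millipolarization | control set = unlabelled peptide and DMSO controls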
SR-BI DiI inh = blocks mouse SR-BI lipid uptake from DiI-HDL | Q61009 | ldlA[mSR-BI] CHO cells, DiI-HDL uptake fluorescence, 3 h | inhibition, % at 12.5 µM | 320,000 compounds, 0.96% hits;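 active means mean replicate inhibition of at least 70% and a set share of replicates each scoring 70 or more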;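 further: 0% = median of neutral control wells and 100% = median of positive control wells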
Target sequence (Q61009 whole entry, looked up): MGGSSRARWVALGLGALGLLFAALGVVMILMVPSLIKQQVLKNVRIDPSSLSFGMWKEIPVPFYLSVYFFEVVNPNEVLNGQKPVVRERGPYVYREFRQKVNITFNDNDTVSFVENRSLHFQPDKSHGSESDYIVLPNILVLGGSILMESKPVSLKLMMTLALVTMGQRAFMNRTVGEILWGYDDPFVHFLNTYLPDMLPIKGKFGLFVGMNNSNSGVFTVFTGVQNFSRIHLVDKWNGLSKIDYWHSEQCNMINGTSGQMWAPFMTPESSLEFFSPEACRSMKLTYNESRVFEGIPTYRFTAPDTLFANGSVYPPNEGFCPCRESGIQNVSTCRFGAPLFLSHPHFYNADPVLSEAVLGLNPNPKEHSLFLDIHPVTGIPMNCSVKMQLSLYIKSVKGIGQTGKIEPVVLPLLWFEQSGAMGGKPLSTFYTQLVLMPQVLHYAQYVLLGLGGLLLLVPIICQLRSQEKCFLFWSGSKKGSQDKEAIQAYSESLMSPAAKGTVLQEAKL
The depositor's hits bear a star; x = not tested or not shown; [ ] = another dose, or the depositor's remark.

SMILES | miR-122 sensor | ARNT-TACC3 inh | CAL PDZ FP-1 | SR-BI uptake up | CAL PDZ FP-2 | SR-BI DiI inh
Cc1cccc(COc2ccccc2C(=O)N(C)CC(=O)Nc2cccc(F)c2)c1 | 22 | -13 | -1 | -37 | -1 | 37
CCCC#Cc1cnc2c(c1)C(=O)N([C@H](C)CO)C[C@H](C)[C@H](CN(C)C(=O)CCN1CCCCC1)O2 | 14[16.7 µM] | 0 | x | x | x | x
COc1ccc(CC(=O)Nc2c(C(=O)N3CCN(c4ncccn4)CC3)oc3ccccc23)cc1 | 80 | 5 | 43* | -1 | -2 | 1
CC(OC(=O)c1cccc(NS(C)(=O)=O)c1)C(=O)Nc1ccc2c(c1)OCO2 (stereo not drawn) | -4 | 1 | -5 | -63 | 0 | 63
COc1ccc(C(OC(=O)c2ccco2)C(=O)NC2CCCCC2)cc1OC (stereo not drawn) | 6 | -1 | -2 | 336* | -1 | -336
N#C[C@H]1[C@@H](c2ccc(C3=CCCCC3)cc2)[C@H](CO)N1C(=O)NC1CCCCC1 | x | 18 | x | x | x | x
COc1ccccc1/C=N/NC(=O)c1c(-c2ccccc2)noc1C | 0 | 9 | 3 | x | -1 | x
COc1ccc(NC(=O)N(C)C[C@@H]2OCCCC[C@H](C)Oc3ccc(NC(=O)CCCN(C)C)cc3C(=O)N([C@@H](C)CO)C[C@H]2C)cc1 | 10[16.7 µM] | -9 | x | x | x | x
COc1ccc(C(CC(=O)O)c2cc(OC)c(OC)c(OC)c2)cc1OC (stereo not drawn) | 7 | -6 | -2 | 430* | 0 | -430
Cc1ccccc1OCC(=O)N/N=C/c1cccc2cccnc12 | x | 65* | x | 10 | -2 | -10
CNC[C@H]1Oc2cc(-c3ccncc3)ccc2S(=O)(=O)N([C@@H](C)CO)C[C@H]1C | 1[16.7 µM] | -6 | x | x | x | x
COc1ccc(C(OC(=O)c2ccco2)C(=O)NC2CCCC2)cc1OC (stereo not drawn) | -4 | -4 | -2 | 14 | -3 | -14
CO[C@H]1CN(C)C(=O)c2ccc(NC(=O)c3nc4ccccc4s3)cc2OC[C@@H](C)N(Cc2cncnc2)C[C@@H]1C | x | -3 | x | x | x | x
COc1ccccc1CNCc1cc(Br)ccc1OC | x | -12 | -1 | 2 | x | -2
CCOc1ccc(S(=O)(=O)Nc2cc(C)ccn2)c2ccccc12 | 237* | -5 | -2 | -5 | -1 | 5
NC(=S)Nc1cc(Cl)cc(Cl)c1 | 49 | x | x | x | x | x
CNC[C@@H]1Oc2ccc(NC(=O)C3CCCCC3)cc2C(=O)N([C@@H](C)CO)C[C@@H]1C | -2[16.7 µM] | -2 | x | x | x | x
CN(C)c1ccc(C=NNC(=O)c2cccc3ccccc23)c(Cl)c1 | x | 2 | -3 | -75 | 1 | 75*
C[C@H](CO)N1C[C@H](C)[C@@H](CN(C)S(=O)(=O)c2ccc(Cl)cc2)Oc2ccc(NC(=O)Cc3ccccc3)cc2CC1=O | -4[16.7 µM] | 0 | x | x | x | x
COc1cccc(/C=N/NC(=O)CNC(=O)c2ccc3c(c2)OCCO3)c1O | 1 | 13 | -5 | 13 | -3 | -13
N#Cc1nc(-c2ccc(OCc3ccccc3)cc2)oc1N1CCOCC1 | -6 | -2 | x | -71 | 0 | 71*
O=C(NCCSc1ccccn1)c1ccc(Cl)cc1Cl | 1 | -2 | 33* | 4 | 11 | -4
CCCCNC(=O)c1ccc(CS(=O)(=O)c2cccc(C(F)(F)F)c2)o1 | 7 | -5 | -10 | -3 | -1 | 3
CCOC(=O)CS(=O)(=O)c1nc(-c2ccccc2)cc(C(F)(F)F)n1 | -17 | 6 | 1 | -98 | -1 | 98*
CCOC(=O)N1CCC(NC(=S)Nc2ccc3nc(N4CCN(C)CC4)cc(C)c3c2)CC1 | -4 | 4 | -2 | 112* | 1 | -112
SMILES | miR-122 sensor | ARNT-TACC3 inh | CAL PDZ FP-1 | SR-BI uptake up | CAL PDZ FP-2 | SR-BI DiI inh
C/C(=N\OC(=O)c1cccc(C)c1)c1sc(-c2ccccc2)nc1C | 0 | -4 | 2 | -19 | -9 | 19
O=C1Nc2ccc(Br)cc2/C1=C/C(=O)c1ccc2c(c1)OCO2 | x | -8 | -4 | -75 | 1 | 75*
CC(=O)N(C)C[C@H]1[C@H](c2ccc(-c3cccc(C#N)c3)cc2)[C@@H](CO)N1C(C)=O | -25[16.7 µM] | -8 | x | x | x | x
CCn1c(/C=C/c2ccccc2C)nc2ccccc2c1=O | 14 | 12 | 51* | -23 | 0 | 23
O=C(NCc1cccc(Cl)c1)C1CCC(=O)N(CCCN2CCCC2=O)C1 (stereo not drawn) | -2 | -8 | 70* | 7 | 0 | -7
COc1ccc(S(=O)(=O)N(C)C[C@@H]2OCCCC[C@H](C)Oc3ccc(NC(=O)Nc4ccc(C(F)(F)F)cc4)cc3C(=O)N([C@@H](C)CO)C[C@H]2C)cc1 | -7[16.7 µM] | -23 | x | x | x | x
COc1ccc(/C=C/C(=O)NC(=S)Nc2ccc(S(=O)(=O)N=C(N)N)cc2)cc1OC | x | -2 | -3 | 286* | -1 | -286
Cc1ccc(-c2nnc(N3CCC(C)CC3)c3ccccc23)cc1 | x | 15 | x | -66 | -1 | 66
O=C(N/N=C/c1ccccn1)c1ccc(Br)o1 | 8 | 69* | 0 | 28 | 1 | -28
CCC(=O)N1C[C@H](C)[C@@H](OC)CN(C)C(=O)c2ccc(NC(=O)Nc3ccccc3)cc2OC[C@H]1C | 1[16.7 µM] | 12 | x | x | x | x
C[C@@H]1CCCCO[C@@H](CN(C)S(=O)(=O)c2ccc(F)cc2)[C@@H](C)CN([C@@H](C)CO)C(=O)c2cc(NC(=O)c3ccccc3)ccc2O1 | -6[16.7 µM] | -6 | x | x | x | x
Cc1nccn1CC(=O)N/N=C/c1ccccc1O | 1 | 74* | -1 | x | -3 | x
O=C([C@H]1[C@H](CO)[C@H]2Cn3c(ccc(C4=CCCC4)c3=O)[C@@H]1N2C(=O)c1ccncc1)N1CCOCC1 | x | 15 | x | x | x | x
CC(=O)c1ccc(-c2ccc(C(=O)Nc3nc(-c4ccccn4)cs3)o2)cc1 | x | 50* | -22 | -81 | -1 | 81*
C[C@H](CO)N1C[C@H](C)[C@@H](CN(C)C(=O)Nc2ccc(C(F)(F)F)cc2)OCCCC[C@H](C)Oc2ccc(NC(=O)Nc3cccc4ccccc34)cc2C1=O | -2[16.7 µM] | 0 | x | x | x | x
Cc1cccc(S(=O)(=O)N2C[C@H](O)COC[C@@H]3O[C@H](CC(=O)Nc4ccc(-c5ccccc5)cc4)CC[C@H]32)c1 | -12[16.7 µM] | -1 | x | x | x | x
O=C1C(=O)c2ccc(-c3ccccc3)cc2-c2ccccc21 | -6 | -1 | x | -92 | 0 | 92*
CC(C)CN1CCC(Oc2cccc(C(=O)NCCc3ccccc3)c2)CC1 | -4 | -9 | 29 | 5 | -3 | -5
COc1ccc(C(=O)N=c2sc3c(C)ccc(OC)c3n2C)cc1OC | -5 | -5 | -2 | x | -2 | x
COc1ccc(CN2CCN(C(=O)C3CCN(S(=O)(=O)c4cccs4)CC3)CC2)c(OC)c1OC | x | 34 | -1 | -76 | 0 | 76*
C[C@@H]1CN([C@H](C)CO)C(=O)c2cc(NC(=O)NC3CCCCC3)ccc2O[C@H]1CN(C)C(=O)Nc1ccc(C(F)(F)F)cc1 | -12[16.7 µM] | -2 | x | x | x | x
Cc1ccc(C(=O)N2CCC(N3CCC(C(=O)N4CCOCC4)CC3)CC2)cc1C | -8 | 2 | 74* | 10 | -1 | -10
Cc1oc(-c2ccccc2)cc1C(=O)Nc1ccccc1 | 6 | 1 | 0 | x | -2 | 90*
